Results from ChEMBL document CHEMBL1799931, “Synthesis, evaluation and metabolic studies of radiotracers containing a 4-(4-[18F]-fluorobenzyl)piperidin-1-yl moiety for the PET imaging of NR2B NMDA receptors” (Eur J Med Chem, 2011).

Key:
Muscle tissue [1] = test: Biodistribution in Sprague-Dawley rat muscle at 3.2 to 18.6 MBq, iv after 120 mins by micro PET analysis; type: ADME, organism-based; settings: in vivo, 2 h
Summary of the method: (§1)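 Male Sprague-Dawley rats (235-310 g) under isoflurane got 18F radiotracer (3.2-18.6 MBq) by tail-vein catheter, n = 3. Dynamic microPET scan for 120 min, then ex vivo tissue counting at 120 min post-injection. Values are %ID/g ± SEM.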

[2] = Biodistribution in Sprague-Dawley rat fat at 3.2 to 18.6 MBq, iv after 120 mins by micro PET analysis; type: ADME, organism-based, Adipose tissue; settings: in vivo, 2 h; summary of the method: as §1
Brain [3] = test: Biodistribution in Sprague-Dawley rat brain at 3.2 to 18.6 MBq, iv after 120 mins by micro PET analysis; type: ADME, organism-based; settings: in vivo, 2 h; summary of the method: as §1
Bone [4] = test: Biodistribution in Sprague-Dawley rat bone at 3.2 to 18.6 MBq, iv after 120 mins by micro PET analysis; type: ADME, organism-based, Bone element; settings: in vivo, 2 h; summary of the method: as §1
Rattus norvegicus [5] = test: Biodistribution in Sprague-Dawley rat cartilage at 3.2 to 18.6 MBq, iv after 120 mins by micro PET analysis; type: ADME, organism-based, Cartilage tissue; settings: in vivo, 2 h; summary of the method: as §1
Thymus [6] = test: Biodistribution in Sprague-Dawley rat thymus at 3.2 to 18.6 MBq, iv after 120 mins by micro PET analysis; type: ADME, organism-based; settings: in vivo, 2 h; summary of the method: as §1
[7] = Metabolic stability in Sprague-Dawley rat plasma assessed as half life by radio thin layer chromatography analysis; type: ADME, cell-free
Summary of the method: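 Anesthetized male Sprague-Dawley rats (235-330 g) given radiotracer (3.2-15.1 MBq). Femoral arterial blood was sampled over 90 min and plasma gamma-counted. Plasma was diluted with acetonitrile, centrifuged and run on silica radio-TLC with cold reference, giving parent and radiometabolite fractions.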

Lung [8] = test: Biodistribution in Sprague-Dawley rat lung at 3.2 to 18.6 MBq, iv after 120 mins by micro PET analysis; type: ADME, organism-based; settings: in vivo, 2 h; summary of the method: as §1
Heart [9] = test: Biodistribution in Sprague-Dawley rat heart at 3.2 to 18.6 MBq, iv after 120 mins by micro PET analysis; type: ADME, organism-based; settings: in vivo, 2 h; summary of the method: as §1
Pancreas [10] = test: Biodistribution in Sprague-Dawley rat pancreas at 3.2 to 18.6 MBq, iv after 120 mins by micro PET analysis; type: ADME, organism-based; settings: in vivo, 2 h; summary of the method: as §1
Liver [11] = test: Biodistribution in Sprague-Dawley rat liver at 3.2 to 18.6 MBq, iv after 120 mins by micro PET analysis; type: ADME, organism-based; settings: in vivo, 2 h; summary of the method: as §1
Spleen [12] = test: Biodistribution in Sprague-Dawley rat spleen at 3.2 to 18.6 MBq, iv after 120 mins by micro PET analysis; type: ADME, organism-based; settings: in vivo, 2 h; summary of the method: as §1
Kidney [13] = test: Biodistribution in Sprague-Dawley rat kidney at 3.2 to 18.6 MBq, iv after 120 mins by micro PET analysis; type: ADME, organism-based; settings: in vivo, 2 h; summary of the method: as §1
[14] = Biodistribution in Sprague-Dawley rat urine at 3.2 to 18.6 MBq, iv after 120 mins by micro PET analysis; type: ADME, organism-based; settings: in vivo, 2 h; summary of the method: as §1
Rattus norvegicus [15] = test: Biodistribution in Sprague-Dawley rat bladder at 3.2 to 18.6 MBq, iv after 120 mins by micro PET analysis; type: ADME, organism-based, Urinary bladder; settings: in vivo, 2 h; summary of the method: as §1
Intestine [16] = test: Biodistribution in Sprague-Dawley rat intestine at 3.2 to 18.6 MBq, iv after 120 mins by micro PET analysis; type: ADME, organism-based; settings: in vivo, 2 h; summary of the method: as §1
Hippocampus = test: Biodistribution in Sprague-Dawley rat hippocampus at 3.2 to 18.6 MBq, iv after 120 mins by micro PET analysis; settings: in vivo, 2 h
Cerebellum = test: Biodistribution in Sprague-Dawley rat cerebellum at 3.2 to 18.6 MBq, iv after 120 mins by micro PET analysis; settings: in vivo, 2 h
[17] = Inhibition of alpha-adrenergic receptor
[18] = target: Voltage-gated inwardly rectifying potassium channel KCNH2 (Homo sapiens, UniProt Q12809); test: Inhibition of human ERG potassium channel
Chain of Voltage-gated inwardly rectifying potassium channel KCNH2 (Q12809 whole entry): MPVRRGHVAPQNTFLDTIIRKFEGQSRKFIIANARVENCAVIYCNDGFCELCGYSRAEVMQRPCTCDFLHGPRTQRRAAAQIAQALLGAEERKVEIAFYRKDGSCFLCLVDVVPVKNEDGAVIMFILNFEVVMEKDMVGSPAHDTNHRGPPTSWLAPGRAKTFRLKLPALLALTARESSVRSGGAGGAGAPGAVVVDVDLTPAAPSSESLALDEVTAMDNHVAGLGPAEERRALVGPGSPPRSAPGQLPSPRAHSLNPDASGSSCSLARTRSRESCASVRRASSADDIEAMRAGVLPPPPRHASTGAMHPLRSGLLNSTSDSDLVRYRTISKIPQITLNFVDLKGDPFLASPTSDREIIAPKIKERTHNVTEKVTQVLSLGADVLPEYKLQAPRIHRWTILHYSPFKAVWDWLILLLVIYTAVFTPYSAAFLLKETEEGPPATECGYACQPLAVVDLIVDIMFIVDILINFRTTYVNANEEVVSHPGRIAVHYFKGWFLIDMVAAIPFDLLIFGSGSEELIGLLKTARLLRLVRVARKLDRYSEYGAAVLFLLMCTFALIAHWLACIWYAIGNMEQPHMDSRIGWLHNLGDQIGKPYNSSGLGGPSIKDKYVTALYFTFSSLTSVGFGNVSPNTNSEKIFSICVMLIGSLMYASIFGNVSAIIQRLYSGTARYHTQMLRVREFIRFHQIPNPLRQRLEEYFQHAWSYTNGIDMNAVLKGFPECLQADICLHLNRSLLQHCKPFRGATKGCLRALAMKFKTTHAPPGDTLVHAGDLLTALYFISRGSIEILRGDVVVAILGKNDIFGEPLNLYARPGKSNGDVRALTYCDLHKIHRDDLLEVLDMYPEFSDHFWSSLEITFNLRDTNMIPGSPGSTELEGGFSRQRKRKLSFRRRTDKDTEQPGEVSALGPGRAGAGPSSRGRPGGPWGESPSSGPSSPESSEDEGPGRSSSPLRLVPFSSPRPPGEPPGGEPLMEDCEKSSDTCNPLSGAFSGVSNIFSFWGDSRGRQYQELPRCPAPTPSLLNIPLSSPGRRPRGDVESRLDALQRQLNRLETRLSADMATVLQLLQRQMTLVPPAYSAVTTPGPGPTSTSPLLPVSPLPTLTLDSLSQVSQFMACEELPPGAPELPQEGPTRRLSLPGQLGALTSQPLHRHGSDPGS

[19] = target: T1, Glutamate NMDA receptor; GRIN1/GRIN2B (Homo sapiens, UniProt Q05586+Q13224); test: Antagonist activity against NR1a/NR2B receptor transfected in human HEK293 cells assessed as inhibition of NMDA-induced Ca2+ influx; type: functional, cell-based
T1 sequence (Q13224 whole entry, other chains not shown): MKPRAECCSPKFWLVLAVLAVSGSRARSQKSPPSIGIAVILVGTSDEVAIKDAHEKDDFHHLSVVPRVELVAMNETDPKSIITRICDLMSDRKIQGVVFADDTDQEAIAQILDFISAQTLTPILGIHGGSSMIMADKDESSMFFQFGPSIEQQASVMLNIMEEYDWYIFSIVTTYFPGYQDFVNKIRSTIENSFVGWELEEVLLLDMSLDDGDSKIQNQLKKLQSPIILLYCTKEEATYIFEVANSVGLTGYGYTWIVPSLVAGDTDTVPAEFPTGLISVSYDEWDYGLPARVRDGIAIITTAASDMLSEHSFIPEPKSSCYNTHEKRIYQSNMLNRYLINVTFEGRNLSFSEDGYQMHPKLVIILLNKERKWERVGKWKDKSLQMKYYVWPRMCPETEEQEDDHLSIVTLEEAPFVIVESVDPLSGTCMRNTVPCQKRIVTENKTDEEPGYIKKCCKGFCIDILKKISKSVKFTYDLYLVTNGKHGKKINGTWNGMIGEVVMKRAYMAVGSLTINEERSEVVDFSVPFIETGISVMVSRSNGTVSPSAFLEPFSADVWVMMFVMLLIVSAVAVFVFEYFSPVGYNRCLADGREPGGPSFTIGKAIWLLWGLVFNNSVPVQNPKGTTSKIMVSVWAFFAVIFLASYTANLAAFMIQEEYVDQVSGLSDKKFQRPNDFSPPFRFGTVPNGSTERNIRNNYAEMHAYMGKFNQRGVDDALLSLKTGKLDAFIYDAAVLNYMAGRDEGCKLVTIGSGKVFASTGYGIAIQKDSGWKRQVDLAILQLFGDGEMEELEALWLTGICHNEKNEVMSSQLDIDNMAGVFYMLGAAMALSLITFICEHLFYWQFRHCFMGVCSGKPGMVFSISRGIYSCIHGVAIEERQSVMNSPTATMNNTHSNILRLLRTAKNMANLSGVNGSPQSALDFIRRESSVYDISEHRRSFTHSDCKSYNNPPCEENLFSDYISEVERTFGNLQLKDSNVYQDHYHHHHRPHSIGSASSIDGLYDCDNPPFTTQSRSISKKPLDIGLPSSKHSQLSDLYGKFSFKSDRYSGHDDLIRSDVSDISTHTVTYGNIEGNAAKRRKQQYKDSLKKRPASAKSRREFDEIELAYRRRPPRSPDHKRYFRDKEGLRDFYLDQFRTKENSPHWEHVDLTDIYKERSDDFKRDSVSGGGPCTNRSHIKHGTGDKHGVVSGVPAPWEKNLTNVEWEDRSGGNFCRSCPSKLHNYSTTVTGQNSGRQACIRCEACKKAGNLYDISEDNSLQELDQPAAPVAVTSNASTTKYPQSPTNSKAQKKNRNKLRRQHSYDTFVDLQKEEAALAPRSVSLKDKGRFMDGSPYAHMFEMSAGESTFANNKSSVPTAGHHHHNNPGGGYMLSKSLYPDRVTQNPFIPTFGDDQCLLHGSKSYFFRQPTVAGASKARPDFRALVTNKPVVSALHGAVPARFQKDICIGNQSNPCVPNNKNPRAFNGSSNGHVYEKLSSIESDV

[20] = target: Glutamate NMDA receptor; GRIN1/GRIN2A (Homo sapiens) (UniProt Q05586+Q12879); test: Antagonist activity against NR1a/NR2A receptor transfected in human HEK293 cells assessed as inhibition of NMDA-induced Ca2+ influx at 10 uM; type: functional, cell-based
Summary of the method: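 HEK293 cells co-transfected 1:1 with NR1-1a plus NR2A-GFP or NR2B-GFP, D-APV (100 µM) after transfection, used at 24 h. Cells loaded with Fura-2/AM 45 min at 37 °C, then held in HBBSS with glycine, pH 7.45, at room temperature under perfusion. NMDA 100 µM for 30 s; ligands applied 60 s before and during.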

Plasma = test: Metabolic stability of the compound in rat plasma after 30 mins; type: ADME, cell-free; settings: 0.5 h
Summary of the method: (§2)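 Rat plasma or liver homogenate (0.450 mL) spiked with ligand at 5-200 mg/L. Samples were deproteinized with acetonitrile immediately or after 30 min at 37 °C, then analysed by HPLC in triplicate injections.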

Liver [21] = test: Metabolic stability of the compound in rat liver homogenate after 30 mins; type: ADME, tissue-based; settings: tissue homogenate, 0.5 h; summary of the method: as §2
Mus musculus = test: Analgesic activity in po dosed mouse assessed as licking behavior measured after 20 to 25 mins by formalin test; type: functional, organism-based
[22] = target: T1, Glutamate NMDA receptor; GRIN1/GRIN2B; test: Displacement of [3H]-Ro-256981 from recombinant NR1/NR2B receptor; type: protein-complex assay
Thymus [23] = test: Biodistribution in Sprague-Dawley rat thymus at 3.2 to 18.6 MBq, iv after 90 mins by micro PET analysis; type: ADME, organism-based; settings: in vivo, 1.5 h
Summary of the method: (§3)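 Male Sprague-Dawley rats (235-310 g) under isoflurane got 18F radiotracer (3.2-18.6 MBq) by tail-vein catheter, n = 2. Dynamic microPET scan for 90 min, then ex vivo tissue counting at 90 min post-injection. Values are %ID/g ± SEM.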

Lung [24] = test: Biodistribution in Sprague-Dawley rat lung at 3.2 to 18.6 MBq, iv after 90 mins by micro PET analysis; type: ADME, organism-based; settings: in vivo, 1.5 h; summary of the method: as §3
Heart [25] = test: Biodistribution in Sprague-Dawley rat heart at 3.2 to 18.6 MBq, iv after 90 mins by micro PET analysis; type: ADME, organism-based; settings: in vivo, 1.5 h; summary of the method: as §3
Pancreas [26] = test: Biodistribution in Sprague-Dawley rat pancreas at 3.2 to 18.6 MBq, iv after 90 mins by micro PET analysis; type: ADME, organism-based; settings: in vivo, 1.5 h; summary of the method: as §3
Liver [27] = test: Biodistribution in Sprague-Dawley rat liver at 3.2 to 18.6 MBq, iv after 90 mins by micro PET analysis; type: ADME, organism-based; settings: in vivo, 1.5 h; summary of the method: as §3
Spleen [28] = test: Biodistribution in Sprague-Dawley rat spleen at 3.2 to 18.6 MBq, iv after 90 mins by micro PET analysis; type: ADME, organism-based; settings: in vivo, 1.5 h; summary of the method: as §3
Kidney [29] = test: Biodistribution in Sprague-Dawley rat kidney at 3.2 to 18.6 MBq, iv after 90 mins by micro PET analysis; type: ADME, organism-based; settings: in vivo, 1.5 h; summary of the method: as §3
[30] = Biodistribution in Sprague-Dawley rat urine at 3.2 to 18.6 MBq, iv after 90 mins by micro PET analysis; type: ADME, organism-based; settings: in vivo, 1.5 h; summary of the method: as §3
Rattus norvegicus [31] = test: Biodistribution in Sprague-Dawley rat bladder at 3.2 to 18.6 MBq, iv after 90 mins by micro PET analysis; type: ADME, organism-based, Urinary bladder; settings: in vivo, 1.5 h; summary of the method: as §3
Intestine [32] = test: Biodistribution in Sprague-Dawley rat intestine at 3.2 to 18.6 MBq, iv after 90 mins by micro PET analysis; type: ADME, organism-based; settings: in vivo, 1.5 h; summary of the method: as §3
Muscle tissue [33] = test: Biodistribution in Sprague-Dawley rat muscle at 3.2 to 18.6 MBq, iv after 90 mins by micro PET analysis; type: ADME, organism-based; settings: in vivo, 1.5 h; summary of the method: as §3
[34] = Biodistribution in Sprague-Dawley rat fat at 3.2 to 18.6 MBq, iv after 90 mins by micro PET analysis; type: ADME, organism-based, Adipose tissue; settings: in vivo, 1.5 h; summary of the method: as §3
Brain [35] = test: Biodistribution in Sprague-Dawley rat brain at 3.2 to 18.6 MBq, iv after 90 mins by micro PET analysis; type: ADME, organism-based; settings: in vivo, 1.5 h; summary of the method: as §3
Bone [36] = test: Biodistribution in Sprague-Dawley rat bone at 3.2 to 18.6 MBq, iv after 90 mins by micro PET analysis; type: ADME, organism-based, Bone element; settings: in vivo, 1.5 h; summary of the method: as §3
Rattus norvegicus [37] = test: Biodistribution in Sprague-Dawley rat cartilage at 3.2 to 18.6 MBq, iv after 90 mins by micro PET analysis; type: ADME, organism-based, Cartilage tissue; settings: in vivo, 1.5 h; summary of the method: as §3

## O=C(Nc1ccc2[nH]c(=O)oc2c1)C(=O)N1CCC(Cc2ccc([18F])cc2)CC1
Muscle tissue [1]
  Drug uptake: 0.069 % ID/g
[2]
  Drug uptake: 0.056 % ID/g
Brain [3]
  Drug uptake: 0.054 % ID/g
Bone [4]
  Drug uptake: 0.397 % ID/g
Rattus norvegicus [5]
  Drug uptake: 0.776 % ID/g
Thymus [6]
  Drug uptake: 0.057 % ID/g
[7]
  half-life: 50 min
Lung [8]
  Drug uptake: 0.132 % ID/g
Heart [9]
  Drug uptake: 0.076 % ID/g
Pancreas [10]
  Drug uptake: 0.08 % ID/g
Liver [11]
  Drug uptake: 1.365 % ID/g
Spleen [12]
  Drug uptake: 0.169 % ID/g
Kidney [13]
  Drug uptake: 0.377 % ID/g
[14]
  Drug uptake: 3.237 % ID/g
Rattus norvegicus [15]
  Drug uptake: 0.175 % ID/g
Intestine [16]
  Drug uptake: 0.107 % ID/g
Hippocampus
  Drug uptake: 0.064 % ID/g
Cerebellum
  Drug uptake: 0.046 % ID/g

## Oc1ccc2[nH]c(CN3CCC(Cc4ccc(F)cc4)CC3)nc2c1
[17]
  IC50: 620 nM
[18]
  IP: 500 nM
[19]
  IC50: 47.3 nM
[20]
  inhibition: 10.5%
Plasma
  Stability: Stable
Liver [21]
  Stability: Stable

## O=C(Nc1ccc2nc(O)sc2c1)C(=O)N1CCC(Cc2ccccc2)CC1
Mus musculus
  ED50: 0.5 mg/kg

## CS(=O)(=O)Nc1ccc2[nH]c(CN3CCC(Cc4ccc(F)cc4)CC3)nc2c1
[19]
  IC50: 57.7 nM

## O=C(Nc1ccc2[nH]c(=O)oc2c1)C(=O)N1CCC(Cc2ccc(F)cc2)CC1 [RADIPRODIL]
[22]
  IC50: 6 nM
[19]
  IC50: 69.9 nM
Plasma
  Stability: Stable
Liver [21]
  Stability: Stable

## [18F]c1ccc(CC2CCNCC2)cc1
Thymus [23]
  Drug uptake: 0.187 % ID/g
Lung [24]
  Drug uptake: 0.507 % ID/g
Heart [25]
  Drug uptake: 0.135 % ID/g
Pancreas [26]
  Drug uptake: 0.285 % ID/g
Liver [27]
  Drug uptake: 2.307 % ID/g
Spleen [28]
  Drug uptake: 0.322 % ID/g
Kidney [29]
  Drug uptake: 1.206 % ID/g
[30]
  Drug uptake: 10.125 % ID/g
Rattus norvegicus [31]
  Drug uptake: 0.542 % ID/g
Intestine [32]
  Drug uptake: 0.902 % ID/g
Muscle tissue [33]
  Drug uptake: 0.145 % ID/g
[34]
  Drug uptake: 0.052 % ID/g
Brain [35]
  Drug uptake: 0.395 % ID/g
Bone [36]
  Drug uptake: 0.75 % ID/g
Rattus norvegicus [37]
  Drug uptake: 2.312 % ID/g
[7]
  half-life: 10 min

## O=C(Nc1ccc2[nH]c(=O)sc2c1)C(=O)N1CCC(Cc2ccc(F)cc2)CC1
[19]
  IC50: 840 nM
[20]
  inhibition: 13.2%

## O=C1Cc2cc(NC(=O)C(=O)N3CCC(Cc4ccc(F)cc4)CC3)ccc2N1
[19]
  IC50: 830 nM
[20]
  inhibition: 14.5%

## Cc1ccc(CC2CCN(C(=O)C(=O)Nc3ccc4c(c3)CC(=O)N4)CC2)cc1
Mus musculus
  ED50: 0.5 mg/kg
